APP 5'UTR act = APP 5'UTR luciferase reporter activation. SH-SY5Y APP 5'UTR luciferase reporter, luminescence; zero percent = DMSO vehicle wells. activation, % at 2 µM. 1% of 190,000 active;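 active = activation above a set limit, based on mean plus 3 SD of controls, cut at about 140% in these data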
STAT3 act = activators of IL-6 induced STAT3 signaling. U3A cells, IL-6 STAT3-luciferase reporter, luminescence; 100% = signal with IL-6 EC80 alone. activation (% of control), % at 5.6 µM. AID 871. 0.91% of 190,000 active;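 active = activation above the screen-wide mean of compound activation plus 3 SD, cut at about 130% in these data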;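 note: 0% = background luminescence of wells with medium and substrate only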
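Material: STAT3-luciferase reporter U3A cells; Probe or stimulus: IL-6 (33 ng/mL); Incubation: compound pre-incubation 1 h before IL-6, then 6 h stimulation at 37 °C; Technique: luminescence from STAT3-driven luciferase reporter; Evaluation: % activation versus median of IL-6-stimulated wells; Controls: IL-6-only high control.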
STAT1 act = STAT1 signaling activation. NIH 3T3 STAT1-luciferase reporter, IFN-gamma, luminescence; 100% = IFN-gamma alone, no compound. activation (% of control), % at 5.5 µM. 2.6% of 200,000 active;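 active = activation above the screen-wide mean activation plus 3 SD, cut at about 130% in these data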;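 note: raw ratio to IFN-gamma control signal so 100% means no change and 0% no light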
STAT3 blocker = STAT3 signaling inhibition; U3A cells, IL-6 STAT3-luciferase reporter, luminescence; host cell line lacks STAT1; inhibition, % at 5.5 µM; 0.89% of 190,000 active;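 active = inhibition above the mean inhibition across all screened compounds plus 3 SD, cut at about 44% in these data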;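 note: 0% = DMSO only wells and 100% = 100 µM nifuroxazide control wells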
STAT1 inh = reduces IFN-gamma driven STAT1 reporter signal | NIH 3T3 STAT1-luciferase reporter, luminescence | inhibition, % at 5.5 µM | 0.35% of 200,000 active | AID 920;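 active = inhibition above a set limit, the mean inhibition across all tested compounds plus 3 SD, cut at about 34% in these data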;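 note: 0% = IFN-gamma with DMSO and 100% = IFN-gamma with 300 µM nifuroxazide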
NF-kB expr up = raises NF-kB expression in human neuronal cells | fold change at 12.5 µM | AID 1239 | NF-kB reporter expression; stronger effect = higher value | 1.6% of 190,000 active; in the data active = fold change above about 3.3
Starred values were filed as active, the others as inactive; . = not tested or not shown. Rows were chosen to be rich in hits. Some 4.9% of all compounds tested hit in one or more screens of this group.

SMILES	APP 5'UTR act	STAT3 act	STAT1 act	STAT3 blocker	STAT1 inh	NF-kB expr up
CC(=O)Nc1nc(-c2ccc3c(c2)CCO3)cs1	80	82	141*	28	-44	2.6
O=C1c2ccccc2C(=O)N1Cc1ccco1	11	102	97	1	0	1.2
C=CCN1C(=O)/C(=C\c2ccc(Oc3nc(N4CCOCC4)nc(N4CCOCC4)n3)c(OC)c2)SC1=S	-1	97	93	9	6	0.98
CC(C)CNC(=O)CC(c1ccccc1)c1ccccc1	22	99	97	11	1	0.95
CN(C)c1ccc(N=Cc2nc(-c3ccccc3)oc2O)cc1	26	88	110	18	-11	1.7
CN(C)C(=O)c1nc2ccccc2s1	8	97	103	12	-4	0.86
O=C(NOC(=O)c1ccccc1Cl)c1cccs1	25	103	100	-2	0	1
CC1CCCCN1C(=O)C1CC(c2ccc(F)cc2)=NO1 (stereo not given)	43	102	136*	0	-40	1.7
O=[N+]([O-])c1cccc2ccc(/C=C/c3ccc(F)cc3)nc12	39	135*	133*	-38	-37	1.7
Cc1cc(N2CCOCC2)ccc1/C=C1\NC(=O)N(CC(=O)Nc2ccc(F)cc2)C1=O	7	99	131*	7	-35	1.4
COc1ccc2c(c1OC)C(=O)N(c1cccc(C(F)(F)F)c1)C2	14	112	149*	-9	-54	7.4*
Cn1c(O)c(C2=c3ccccc3=NC2=O)sc1=Nc1ccc(Cl)cc1	21	101	100	1	0	5.2*
COc1ccc2nc(NC(=O)CSc3nnnn3C)sc2c1	60	94	142*	11	-47	2.2
CCCCNC(=O)N1CCc2ccccc2C1	9	103	106	2	-7	1.5
O=c1[nH]n(Cc2ccccc2)c(=O)c2ccccc12	3	96	109	15	-10	4.9*
Cc1ccc(-c2nc3ccccc3n2C)o1	46	83	130*	26	-32	3.6*
Cc1ccc(C(=O)/C=C/Nc2ccccn2)cc1	115	12	24	109*	84*	.
CNc1ccccc(-c2ccc3ccccc3n2)c1=O	104	111	147*	-7	-54	2.3
Cc1ccc2cc(C)c3nnc(SCC(=O)Nc4nc5c(s4)CCCC5)n3c2c1C	10	112	102	-8	-2	0.8
COc1cc(/C=C/C(=O)OCC(=O)c2c(N)n(C)c(=O)n(C)c2=O)ccc1OC(F)F	7	96	99	9	0	1.1
O=C(CSc1ncn[nH]1)Nc1cc(S(=O)(=O)N2CCCC2)ccc1Cl	19	107	102	-7	-5	1
O=[N+]([O-])c1ccc(/C=N/Nc2ncc(-c3ccccc3)cn2)cc1	2	90	100	14	-3	1.2
O=C(NC1CCCCCC1)c1c(O)c2ccccc2[nH]c1=O	8	94	141*	10	-45	2.5
O=C(Cc1csc(Nc2nc(=S)[nH]c3ccccc23)n1)NCc1ccccc1Cl	0	126	103	-23	-3	1.1
N/C(=N\OC(=O)COc1cc(Cl)c(Cl)cc1Cl)c1ccncc1	84	97	131*	11	-36	2.1
SMILES	APP 5'UTR act	STAT3 act	STAT1 act	STAT3 blocker	STAT1 inh	NF-kB expr up
Cn1nc(-c2ccc(Cl)cc2)c2cc(C(=O)N3CCN(c4ccccn4)CC3)sc21	-11	101	91	7	10	0.35
COc1ccc(C(=O)NC(=S)N2CCCc3ccccc32)cc1OC	8	91	103	17	-5	0.75
Cc1cc(C)nc(SCC(=O)Nc2ccnc3ccccc23)n1	5	26	66	86*	36*	0.84
Cn1c(-c2ccc(Cl)cc2)cnc1N	12	104	96	-1	4	1.4
Cc1ccc(NC(=O)Nc2nnc(-c3ccccc3)o2)cc1	30	97	119	9	-22	2.1
CC(C)(C)C(=O)Nc1nc(-c2ccc3c(c2)OCO3)cs1	157*	109	139*	-14	-42	5.7*

Screening results (PubChem)
